Data set [1] relates to C2C12. Briefly: Activation of AMPK in mouse C2C12 cells assessed as increase in ACC phosphorylation measured after 2 hrs by Western blotting analysis. The settings on record: filed as activator, dose 0.1-20 µM. The class given is cell-based. In outline: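 C2C12 myoblasts differentiated in DMEM with 2% horse serum for 5-7 days until myotubes formed. Treated for 2 h, either at 10 μM or across a concentration range, or at 10 μM over a time course. RIPA lysates (~30 µg protein) blotted for p-AMPK/AMPK and p-ACC/ACC, detected by ECL. The p-AMPK/AMPK ratio is expressed as fold of the DMSO vehicle.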

A short description of data set [2]: Inhibition of bovine heart mitochondrial complex 1 at 5 to 20 uM measured every minute for 2 hrs by microplate reader based assay. The class given is tissue-based, Bos taurus. The settings on record: cattle, dose 5-20 µM. The procedure, abridged: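 Bovine heart mitochondria in detergent were captured on a complex I antibody-coated plate for 2 h at room temperature. Phospholipids were added, then complex I solution with compound, rotenone control or DMSO. NADH oxidation was followed as the fall in A340, read every minute for at least 2 h at 30 °C.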

Data set [3] is described as follows: Inhibition of mitochondrial complex 1 in human HepG2 cells assessed as increase in ADP/ATP ratio at 10 uM. The class given is cell-based. The settings on record: hepg2, 10 µM. In outline: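 HepG2 cells treated with 10 μM or 0.5 μM compound, or DMSO. Cellular ADP:ATP and AMP:ATP ratios were measured. Three replicates, given as mean ± SD and compared by Student's t test.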

Data set [4] can be described thus: Metabolic stability in human liver microsomes assessed as compound remaining preincubated for 5 mins followed by NADPH addition and measured up to 45 mins by LC/MS analysis. The class given is ADME, Microsome. The settings on record: time 50 min, read-out: Stabilty. The procedure, abridged:
(§1)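 Compound was preincubated with mouse (ICR/CD-1) or human liver microsomes in potassium phosphate buffer at 37 °C for 5 min, then NADPH was added to start the reaction. Samples were quenched with acetonitrile containing tolbutamide internal standard at 0, 5, 15, 30 and 45 min. Parent compound measured by LC/MS; ketanserin served as control.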

Data set [5] is described as follows: Metabolic stability in ICR/CD-1 mouse liver microsomes assessed as compound remaining preincubated for 5 mins followed by NADPH addition and measured up to 45 mins by LC/MS analysis. The class given is ADME, Microsome. The settings on record: time 50 min, read-out: Stabilty. In outline:
as §1

The species entered for data set [6] is Mus musculus. In words: Improvement in lipid homeostasis in db/db mouse assessed as effect on serum triglyceride level. The class given is functional, organism-based.
Data set [7] in a line: Induction of cardiac hypertrophy in db/db mouse at 100 mg/kg, ig administered for 10 weeks. The class given is organism-based. The settings on record: in vivo, po, 1680 h.
The subject of data set [8] is Mus musculus. Briefly: Activation of AMPK in normal lean C57BL/6 mouse assessed as increase in phosphorylated ACC level in heart tissue at 100 mg/kg, ig administered for 4 weeks by Western blot analysis. The class given is functional, organism-based. In outline:
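Male C57BL/6 mice, 9 weeks old, dosed intragastrically once daily for 4 weeks alongside vehicle controls. Heart and skeletal muscle were homogenized in RIPA buffer with protease/phosphatase inhibitors and centrifuged at 10,600 g for 20 min. About 30 µg protein was blotted for p-AMPK and p-ACC and detected by ECL.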

Data set [9] deals with H9c2. In words: Activation of AMPK in rat H9C2 cells assessed as increase in phosphorylation of AMPK at 1 to 20 uM incubated for 1 to 24 hrs by Western blot analysis. The class given is cell-based. The settings on record: dose 1-20 µM, time 1-24 hrs. In outline: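 Rat cardiac H9C2 cells treated with a concentration range for 2 h or 4 h, or with 10 μM over a time course. Lysates blotted for phosphorylated and total AMPK and ACC, detected by ECL.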

Active and inactive are the calls of the source. The calls are words filed in the database; no cut-off is given here.

As for `CC(C)(Oc1ccc(Cl)cc1)C(=O)Nc1ccc(OCc2ccc(C#N)cc2)cc1`, the Activity entry in [1] was “Dose-dependent effect”; in data set [7], “Non-Toxic”. The “inhibition (INH)” value in [2] and in data set [3] was “Not Active” in each case. The remaining at 0.75 h in data set [4] came out at 74%; in data set [5], 39%. Moreover, the outcome in [6], in [8] and in data set [9] was inactive.

The record behind these values is ChEMBL document CHEMBL4765352, “Discovery of AdipoRon analogues as novel AMPK activators without inhibiting mitochondrial complex I” (Eur J Med Chem, 2020).
